Test system: HA-YAP
Test: Immunoprecipitation of Smad7 with HA-YAP in HEK293T cells
Assay type: cell-based, human
Settings: full-length Smad7 wild type or variants with HA-YAP
In short: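 HEK293T cells were transfected with epitope-tagged constructs (HA-YAP with full-length Smad7 wild type or variants) and treated where indicated with TGF-β1 at 100 pM. Lysates were immunoprecipitated with anti-Flag antibody, then immunoblotted with antibodies against the tags.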

B1: S206A: Smad7 mutant S206A, flag epitope-tagged plasmid expressed in HEK293T (protein, UniProt O15105 1-426, looked up, variant S206A)
chain: MFRTKRSALVRRLWRSRAPGGEDEEEGAGGGGGGGELRGEGATDSRAHGAGGGGPGRAGCCLGKAVRGAKGHHHPHPPAAGAGAAGGAEADLKALTHSVLKKLKERQLELLLQAVESRGGTRTACLLLPGRLDCRLGPGAPAGAQPAQPPSSYSLPLLLCKVFRWPDLRHSSEVKRLCCCESYGKINPELVCCNPHHLSRLCELEAPPPPYSRYPMDFLKPTADCPDAVPSSAETGGTNYLAPGGLSDSQLLLEPGDRSHWCVVAYWEEKTRVGRLYCVQEPSLDIFYDLPQGNGFCLGQLNSDNKSQLVQKVRSKIGCGIQLTREVDGVWVYNRSSYPIFIKSATLDNPDSRTLLVHKVFPGFSIKAFDYEKAYSLQRPNDHEFMQQPWTGFTVQISFVKGWGQCYTRQFISSCPCWLEVIFNSR
modifications: full-length FLAG tag
binding to HA-YAP in immunoprecipitation: binding is observed

— PMC3472128 (Structure (London, England : 1993), 2012)
